What was measured:
[1] = target: T1, Neuropeptide Y receptor type 5 (Homo sapiens, UniProt Q15761); assay: Inhibition of [125I]PYY binding to human recombinant Neuropeptide Y receptor type 5 in LMtk-cells
T1 sequence (Q15761 whole entry): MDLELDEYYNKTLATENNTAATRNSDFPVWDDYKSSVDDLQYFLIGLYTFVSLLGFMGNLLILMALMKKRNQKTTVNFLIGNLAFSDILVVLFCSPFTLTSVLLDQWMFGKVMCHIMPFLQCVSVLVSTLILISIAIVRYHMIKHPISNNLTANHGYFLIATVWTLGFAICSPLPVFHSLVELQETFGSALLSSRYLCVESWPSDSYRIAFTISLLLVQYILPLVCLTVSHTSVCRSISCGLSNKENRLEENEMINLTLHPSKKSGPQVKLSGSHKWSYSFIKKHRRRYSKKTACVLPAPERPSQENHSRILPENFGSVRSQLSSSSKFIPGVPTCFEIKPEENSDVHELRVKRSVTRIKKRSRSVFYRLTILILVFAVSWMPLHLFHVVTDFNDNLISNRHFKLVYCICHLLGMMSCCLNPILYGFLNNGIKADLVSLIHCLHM
Outline: (§1)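 Radioligand displacement used [125I]PYY on human recombinant Y5 receptors expressed in LMtk- cells. Values are mean ± SE, n = 3.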

[2] = target: T1, Neuropeptide Y receptor type 5; assay: Inhibition of [125I]PYY binding human recombinant Neuropeptide Y receptor type 5 in LMtk-cells; outline: as §1
[3] = target: T1, Neuropeptide Y receptor type 5; assay: Antagonistic activity of compound was determined by its ability to inhibit NPY induced [Ca2+]i increases in CHO cells which expressed the recombinant human Neuropeptide Y receptor type 5; type: functional, cell-based
Outline: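 Human recombinant Y5 receptor co-expressed with Gqi5 in CHO cells. Cells were stimulated with 100 nM NPY and inhibition of the intracellular Ca2+ rise was measured. IC50 is given as mean ± SE, n = 3.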

[4] = Volume of distribution was determined in SD rats when administered intravenously, at 1 mg/kg compound dosage; type: ADME, organism-based; parameters: dose 1 mg/kg, route intravenous; conditions: Sprague-Dawley, rat, in vivo, iv, read-out: Vdss
Outline: (§2)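 Pharmacokinetics in SD rats: intravenous dose 1 mg/kg and oral dose 10 mg/kg. Parameters derived from plasma levels were t1/2, Vdss and CLtot (iv), and t1/2, Tmax, Cmax and F (po).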

[5] = Half life (10 mg/kg) was determined in SD rats when administered perorally; type: ADME, organism-based; conditions: Sprague-Dawley, rat, in vivo, po; outline: as §2
[6] = The concentration in brain was determined in SD rats at 2 hr after peroral administration of 10 mg/kg; type: ADME, organism-based; parameters: dose 10 mg/kg, route oral; conditions: Sprague-Dawley, rat, po
Rattus norvegicus = assay: Peak plasma concentration was determined for compound in SD rats when administered perorally at 10 mg/kg; type: ADME, organism-based; parameters: dose 10 mg/kg, route oral; conditions: in vivo, po; outline: as §2
[7] = Total body clearance was determined in SD rats when administered intravenously, at 1 mg/kg compound dosage; type: ADME, organism-based; parameters: dose 1 mg/kg, route intravenous; conditions: Sprague-Dawley, rat, in vivo, iv, read-out: CLtotal; outline: as §2
[8] = Half life (1 mg/kg) was determined in SD rats when administered intravenously; type: ADME, organism-based; conditions: Sprague-Dawley, rat, in vivo, iv; outline: as §2
[9] = Time required for peak plasma concentration was determined for compound in SD rats when administered perorally at 10 mg/kg; type: ADME, organism-based; parameters: dose 10 mg/kg, route oral; conditions: Sprague-Dawley, rat, po; outline: as §2
[10] = Bioavailability was determined for compound in SD rats when administered perorally at 10 mg/kg; type: ADME, organism-based; conditions: Sprague-Dawley, rat, in vivo, po, read-out: Fmean; outline: as §2

Compound | Ki [1] [nM] | IC50 [2] [nM] | other results
O=C(Nc1cc(-c2ccc(Cl)cc2)n[nH]1)c1cccc2ccccc12 | – | > 1000 | –
O=C(Cc1ccc2ccccc2c1)Nc1cc(-c2ccc(Cl)cc2)n[nH]1 | – | 47 | –
O=C(Nc1cc(-c2ccc(Cl)cc2)n[nH]1)c1ccccc1 | – | > 1000 | –
O=C(CCCc1ccccc1)Nc1cc(-c2ccc(Cl)cc2)n[nH]1 | – | 443 | –
O=C(Cc1cccc2ccccc12)Nc1cc(-c2ccc(Cl)cc2)n[nH]1 | – | 317 | –
O=C(O)CCc1cccc(CC(=O)Nc2cc(-c3ccc(Cl)cc3)n[nH]2)c1 | 16 | 16.3 | –
COc1ccc(-c2cc(NC(=O)Cc3ccc4ccccc4c3)[nH]n2)cc1OC | 8.3 | – | –
O=C(CCc1ccccc1)Nc1cc(-c2ccc(Cl)cc2)n[nH]1 | – | > 1000 | –
O=C(Cc1ccccc1)Nc1cc(-c2ccc(Cl)cc2)n[nH]1 | – | 803 | –
O=C(Nc1cc(-c2ccc(Cl)cc2)n[nH]1)c1ccc(-c2ccccc2)cc1 | – | > 1000 | –
O=C(Nc1cc(-c2ccc(Cl)cc2)n[nH]1)c1ccc2ccccc2c1 | – | > 1000 | –
O=C(Nc1cc(-c2ccncc2)[nH]n1)C1Cc2ccc3ccccc3c2C1 (racemic) | 10 | – | –

Continued, in another order:

Ki [1] [nM] | IC50 [2] [nM] | Compound | other results
450 | – | O=C(Nc1cc(-c2ccccc2Cl)n[nH]1)C1Cc2ccccc2C1 | –
80 | – | Cc1ccc(-c2cc(NC(=O)C3Cc4ccccc4C3)[nH]n2)cc1 | –
120 | – | O=C(Nc1cc(-c2cccc(Cl)c2)n[nH]1)C1Cc2ccccc2C1 | –
62 | – | COc1ccc(-c2cc(NC(=O)C3Cc4ccccc4C3)[nH]n2)cc1 | –
33 | – | COc1ccc(-c2cc(NC(=O)C3Cc4ccccc4C3)[nH]n2)cc1OC | –
92 | – | CC(C)Oc1ccc(-c2cc(NC(=O)C3Cc4ccccc4C3)[nH]n2)cc1 | –
260 | – | O=C(Nc1cc(-c2ccccc2)[nH]n1)C1Cc2ccccc2C1 | –
59 | – | O=C(Nc1cc(-c2ccc(Cl)cc2)n[nH]1)C1Cc2ccccc2C1 | –
2.8 | – | COc1ccc(-c2cc(NC(=O)C3Cc4ccc5ccccc5c4C3)[nH]n2)cc1OC (racemic) | –
7.3 | – | CCc1cc(-c2cc(NC(=O)C3Cc4ccc5ccccc5c4C3)[nH]n2)ccn1 (racemic) | –
25 | – | CCc1cc(-c2cc(NC(=O)C3Cc4ccc5ccccc5c4C3)[nH]n2)ccn1 (stereo in doubt; (+)-7) | IC50 [3]: 28 nM
3.5 | – | CCc1cc(-c2cc(NC(=O)C3Cc4ccc5ccccc5c4C3)[nH]n2)ccn1 (stereo in doubt; (-)-7) | Vd [4]: 0.62 L/kg; half-life [5]: 1.9 h; concentration at 2 h [6]: 450 nM; Cmax (Rattus norvegicus): 5000 nM; clearance [7]: 9.52 mL/min/kg; half-life [8]: 0.88 h; Tmax [9]: 2 h; bioavailability [10]: 70%; IC50 [3]: 14 nM
